Data from ChEMBL document CHEMBL1949507, “Synthesis and biological evaluation of [6]-gingerol analogues as transient receptor potential channel TRPV1 and TRPA1 modulators” (Bioorg Med Chem Lett, 2012).

Experiments:
Format in all cases: functional, cell-based
[1] = biological target: T1, Transient receptor potential cation channel subfamily V member 1 (Homo sapiens, UniProt Q8NER1); assay: Antagonist activity at human TRPV1 ion channel expressed in HEK293 cells assessed as inhibition of capsaicin-induced calcium influx incubated for 5 mins prior to capsicin-induction by fluo-4-AM-based fluorimetry
Method in brief: (§1)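 Stably transfected HEK293 (human TRPV1 or rat TRPA1) were loaded with Fluo-4-AM, washed in Tyrode's buffer and read by spectrofluorimetry (ex 488/em 516 nm). […] Inhibition of the agonist-evoked [Ca2+]i rise was recorded, giving IC50.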

[2] = biological target: T1, Transient receptor potential cation channel subfamily V member 1; assay: Agonist activity at human TRPV1 ion channel expressed in HEK293 cells assessed as calcium influx by fluo-4-Am-based fluorimetry
[3] = biological target: T1, Transient receptor potential cation channel subfamily V member 1; assay: Agonist activity at human TRPV1 ion channel expressed in HEK293 cells assessed as calcium influx by fluo-4-Am-based fluorimetry relative to ionomycin
[4] = biological target: T2, Transient receptor potential cation channel subfamily A member 1 (Rattus norvegicus, UniProt Q6RI86); assay: Antagonist activity at rat TRPA1 ion channel expressed in HEK293 cells assessed as inhibition of AITC-induced calcium influx incubated for 5 mins prior to AITC-induction by fluo-4-AM-based fluorimetry; method in brief: as §1
[5] = biological target: Transient receptor potential cation channel subfamily A member 1 (Rattus norvegicus) (UniProt Q6RI86); assay: Agonist activity at rat TRPA1 ion channel expressed in HEK293 cells assessed as calcium influx by fluo-4-Am-based fluorimetry relative to allyl isothiocyanate
[6] = biological target: T2, Transient receptor potential cation channel subfamily A member 1; assay: Agonist activity at rat TRPA1 ion channel expressed in HEK293 cells assessed as calcium influx by fluo-4-Am-based fluorimetry
[7] = biological target: Transient receptor potential cation channel subfamily A member 1 (Rattus norvegicus) (UniProt Q6RI86); assay: Agonist activity at rat TRPA1 ion channel expressed in HEK293 cells assessed as calcium influx by fluo-4-Am-based fluorimetry relative to ionomycin
Method in brief: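 HEK293 cells stably transfected with rat TRPA1 cDNA, loaded with Fluo-4-AM in EMEM, washed twice in Tyrode's buffer and read in a spectrofluorimeter cuvette (ex 488 nm, em 516 nm). [Ca2+]i was measured before and after adding various concentrations of test compound. Responses in non-transfected wild-type HEK293 cells served as baseline and were subtracted from transfected-cell values.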

T1 sequence (Q8NER1 whole entry): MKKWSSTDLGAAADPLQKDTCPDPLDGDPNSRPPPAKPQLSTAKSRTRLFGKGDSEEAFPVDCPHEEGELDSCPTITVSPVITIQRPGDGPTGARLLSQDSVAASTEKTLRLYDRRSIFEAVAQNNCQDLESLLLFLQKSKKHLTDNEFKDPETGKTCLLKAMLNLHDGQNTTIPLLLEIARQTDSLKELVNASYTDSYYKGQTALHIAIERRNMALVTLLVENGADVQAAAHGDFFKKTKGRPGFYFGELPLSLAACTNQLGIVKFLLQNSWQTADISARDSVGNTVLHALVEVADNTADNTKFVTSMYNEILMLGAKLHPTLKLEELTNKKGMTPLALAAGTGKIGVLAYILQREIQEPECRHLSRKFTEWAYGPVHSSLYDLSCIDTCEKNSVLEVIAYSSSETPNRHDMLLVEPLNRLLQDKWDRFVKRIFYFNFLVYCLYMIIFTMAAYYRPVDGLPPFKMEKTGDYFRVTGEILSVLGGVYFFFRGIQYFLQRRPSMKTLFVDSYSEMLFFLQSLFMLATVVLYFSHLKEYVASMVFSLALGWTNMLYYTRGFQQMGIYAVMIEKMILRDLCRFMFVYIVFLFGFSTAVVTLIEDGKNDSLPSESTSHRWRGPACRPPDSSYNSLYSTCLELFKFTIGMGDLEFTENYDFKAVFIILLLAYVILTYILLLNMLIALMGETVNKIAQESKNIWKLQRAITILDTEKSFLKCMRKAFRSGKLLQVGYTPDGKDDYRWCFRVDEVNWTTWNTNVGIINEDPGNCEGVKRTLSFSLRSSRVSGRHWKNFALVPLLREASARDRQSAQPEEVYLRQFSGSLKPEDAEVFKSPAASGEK
Chain of Transient receptor potential cation channel subfamily A member 1 (Rattus norvegicus) (Q6RI86 whole entry): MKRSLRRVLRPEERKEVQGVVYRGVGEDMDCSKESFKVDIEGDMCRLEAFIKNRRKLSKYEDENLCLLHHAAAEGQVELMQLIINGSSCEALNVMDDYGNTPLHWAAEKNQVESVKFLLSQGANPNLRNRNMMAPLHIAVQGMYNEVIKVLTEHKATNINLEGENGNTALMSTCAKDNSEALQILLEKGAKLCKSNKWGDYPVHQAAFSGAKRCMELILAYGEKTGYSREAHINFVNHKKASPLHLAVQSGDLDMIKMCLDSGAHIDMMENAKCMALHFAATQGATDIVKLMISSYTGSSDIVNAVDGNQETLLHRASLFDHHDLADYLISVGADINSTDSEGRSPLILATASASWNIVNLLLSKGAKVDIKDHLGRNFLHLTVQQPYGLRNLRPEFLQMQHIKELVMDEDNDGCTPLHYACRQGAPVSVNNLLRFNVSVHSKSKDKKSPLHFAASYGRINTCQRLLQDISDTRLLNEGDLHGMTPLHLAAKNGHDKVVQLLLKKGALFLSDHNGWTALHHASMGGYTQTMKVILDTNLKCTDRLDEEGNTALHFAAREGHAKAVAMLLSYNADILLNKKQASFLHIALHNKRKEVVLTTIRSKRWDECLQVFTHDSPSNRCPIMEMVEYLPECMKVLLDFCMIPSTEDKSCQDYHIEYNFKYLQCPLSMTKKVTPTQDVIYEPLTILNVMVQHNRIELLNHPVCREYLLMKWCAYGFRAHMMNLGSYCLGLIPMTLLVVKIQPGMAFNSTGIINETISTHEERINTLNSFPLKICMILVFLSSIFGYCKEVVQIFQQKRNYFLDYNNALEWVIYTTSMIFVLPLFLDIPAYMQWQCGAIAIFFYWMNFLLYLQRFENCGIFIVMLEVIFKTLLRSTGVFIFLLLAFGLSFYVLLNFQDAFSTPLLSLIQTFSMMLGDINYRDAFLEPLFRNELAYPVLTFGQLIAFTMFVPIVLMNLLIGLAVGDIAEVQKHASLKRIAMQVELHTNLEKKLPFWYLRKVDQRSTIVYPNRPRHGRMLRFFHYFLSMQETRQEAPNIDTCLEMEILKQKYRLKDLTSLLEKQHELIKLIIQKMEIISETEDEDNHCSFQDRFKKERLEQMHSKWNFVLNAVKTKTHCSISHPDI
T2 sequence (Q6RI86 whole entry): as above

Compound | IC50 [1] [µM] | EC50 [2] [µM] | Efficacy [3] [%] | IC50 [4] [µM] | Efficacy [5] [%] | EC50 [6] [µM] | Efficacy [7] [%]
O=C(CCc1ccc(O)cc1)CC(O)CCCCCCc1ccccc1 (stereo not given) | 9.4 | 14.6 | 43 | 15.8 | < 10 | – | –
O=C(CCc1ccccc1)CC(O)Cc1ccccc1 (stereo not given) | > 50 | – | < 10 | 4.5 | 17.5 | – | –
CCCCC/C=C/C(=O)CCc1ccc(O)c(OC)c1 [SHOGAOL] | 0.29 | 0.32 | 79.2 | 16.7 | 91.1 | 16 | –
CCCCCC(O)CC(=O)CCc1cc(C(C)C)c(O)c(C(C)C)c1 (stereo not given) | > 50 | – | < 10 | 2.8 | 63.6 | 2.1 | –
CCCCCC(O)CC(=O)CCc1ccc(O)c(OC)c1 (racemic) | 5 | 3.3 | 51.4 | > 100 | 11.4 | 10.4 | –
CC(C)c1cc(CCC(=O)CC(O)CCCCCCc2ccccc2)cc(C(C)C)c1O (stereo not given) | > 10 | – | < 10 | 11.1 | < 10 | – | –
C=CCN=C=S | – | – | – | – | – | – | 41.8
CCCCCC(O)CC(=O)CCc1ccccc1 (stereo not given) | > 50 | – | < 10 | 56.1 | < 10 | – | –
CCCCCC(O)CC(=O)CCc1ccc(O)cc1 (stereo not given) | 10.5 | 1.2 | 23.6 | 22.6 | 114 | 8.4 | –
O=C(CCc1ccc2c(c1)OCO2)CC(O)Cc1ccccc1 (stereo not given) | > 50 | – | < 10 | 14.4 | 16.5 | – | –
Cc1cc(O)c(C(C)C)cc1CCC(=O)CC(O)Cc1ccccc1 (stereo not given) | 35.3 | – | < 10 | 39.7 | 51.3 | 3.5 | –
Cc1cc(O)c(C(C)C)cc1CCC(=O)CC(O)CCCCCCc1ccccc1 (stereo not given) | 1.3 | 0.5 | 33.5 | 14.3 | 163 | 22.1 | –
O=C(/C=C/CCCCCCc1ccccc1)CCc1ccc(O)cc1 | 1.2 | 0.1 | 19.7 | 2.3 | 89.2 | 2.2 | –
O=C(CCc1ccc2c(c1)OCO2)CC(O)CCCCCCc1ccccc1 (stereo not given) | > 10 | – | – | – | – | – | –
COc1cc(CCC(=O)CC(O)CCCCCCc2ccccc2)ccc1O (stereo not given) | 0.11 | 0.11 | 60 | 38.2 | < 10 | – | –
CCCCCC(O)CC(=O)CCc1cc(C(C)C)c(O)cc1C (stereo not given) | 4.8 | – | < 10 | 3.9 | 78.2 | 1.1 | –
CCCCCC(O)CC(=O)CCc1ccc2c(c1)OCO2 (stereo not given) | > 100 | – | < 10 | > 100 | < 10 | – | –
COc1cc(CNC(=O)CCCC/C=C/C(C)C)ccc1O | – | – | – | – | 100 | – | –
CC(C)c1cc(CCC(=O)CC(O)Cc2ccccc2)cc(C(C)C)c1O (stereo not given) | > 50 | – | < 10 | – | < 10 | – | –
COc1cc(CCC(=O)CC(O)Cc2ccccc2)ccc1O (stereo not given) | 13.2 | 14.3 | 56.9 | 97.8 | < 10 | – | –
O=C(CCc1ccccc1)CC(O)CCCCCCc1ccccc1 (stereo not given) | > 10 | – | < 10 | – | < 10 | – | –
O=C(CCc1ccc(O)cc1)CC(O)Cc1ccccc1 (stereo not given) | 33.5 | 1 | 10.8 | 35.1 | 131 | 10.7 | –
